In BindingDB's records for doi:10.1016/j.bmcl.2009.10.078 (Niddk, 2009):

Biological target: T1, Protein Tat (Human immunodeficiency virus type 1 group M subtype B (isolate HXB2), UniProt P04608)
T1 sequence (P04608 whole entry): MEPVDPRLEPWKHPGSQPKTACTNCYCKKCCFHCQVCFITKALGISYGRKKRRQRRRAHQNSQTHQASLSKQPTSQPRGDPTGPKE
Experiment: Inhibition of HIV1 TAT transfected to human HeLa cells assessed as decrease in luminescence after 48 hrs by duel luciferase reporter gene assay
Summary of the method: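 HeLa cells stably carrying HIV-1 Tat and firefly luciferase on one bicistronic mRNA plus an HIV-1 LTR-renilla luciferase reporter. IC50 taken from dose-dependent fall in renilla luminescence (Tat-TAR function); firefly signal monitors Tat expression/cytotoxicity.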

Row | IC50 [µM] | Structure (SMILES)
1 | 0.9 | C[C@@H](CN[C@H](CN[C@H](CN[C@H](CNCCC(N)=O)Cc1ccc(O)cc1)Cc1ccc(O)cc1)Cc1ccc(O)cc1)NC[C@H](Cc1ccc(O)cc1)NC[C@H](Cc1ccc(O)cc1)NC[C@H](Cc1ccc(O)cc1)NC[C@@H](N)Cc1ccc(O)cc1
2 | 10 | NCCCC[C@@H](CN[C@H](CNCCC(N)=O)Cc1ccc(O)cc1)NC[C@H](Cc1ccc(O)cc1)NC[C@H](CCCCN)NC[C@H](Cc1c[nH]c2ccccc12)NC[C@@H](N)Cc1ccc(O)cc1
3 | 35 | NCCCC[C@@H](CN[C@H](CNCCC(N)=O)Cc1ccc(O)cc1)NC[C@H](Cc1ccc(O)cc1)NC[C@H](CCCCN)NC[C@H](Cc1ccc(O)cc1)NC[C@@H](N)Cc1ccc(O)cc1
4 | 19 | NC(=O)CCNC[C@H](Cc1ccc(O)cc1)NC[C@H](Cc1ccc(O)cc1)NC[C@@H](N)Cc1ccc(O)cc1
5 | 12 | NCCCC[C@@H](CN[C@H](CN[C@H](CN[C@H](CNCCC(N)=O)Cc1ccc(O)cc1)Cc1ccc(O)cc1)Cc1ccc(O)cc1)NC[C@H](Cc1ccc(O)cc1)NC[C@@H](N)Cc1ccc(O)cc1
6 | 6 | C[C@@H](CN[C@H](CN[C@H](CN[C@H](CNCCC(N)=O)Cc1ccc(O)cc1)Cc1ccc(O)cc1)Cc1ccc(O)cc1)NC[C@H](Cc1ccc(O)cc1)NC[C@@H](N)Cc1ccc(O)cc1
7 | 30 | NC(=O)CCNC[C@H](Cc1ccc(O)cc1)NC[C@H](Cc1ccc(O)cc1)NC[C@H](Cc1ccc(O)cc1)NC[C@H](Cc1ccc(O)cc1)NC[C@@H](N)Cc1ccc(O)cc1
